Results from ChEMBL document CHEMBL2086279, “Synthesis of novel Schiff base analogues of 4-amino-1,5-dimethyl-2-phenylpyrazol-3-one and their evaluation for antioxidant and anti-inflammatory activity” (Bioorg Med Chem, 2012).
Calls of active or inactive are those of the source. No cut-off for these calls is given here.

Experiments:
RAW264.7 [1] = assay: Inhibition of iNOS mRNA expression in mouse RAW264.7 cells pre-treated for 30 mins before LPS stimulation measured 24 hrs post LPS challenge by RT-PCR; format: functional, cell-based
How it was run: (§1)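 Cells pretreated with compound 30 min, then LPS 200 ng/mL for 24 h; total RNA extracted with TRIzol, quality checked by 260/280 absorbance; iNOS and COX-2 mRNA assessed by RT-PCR with gene-specific primers.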

RAW264.7 [2] = assay: Antiinflammatory activity in mouse RAW264.7 cells assessed as inhibition of LPS-induced nitric oxide production pre-treated for 30 mins before LPS stimulation measured 24 hrs post LPS challenge by Griess assay; format: functional, cell-based
How it was run: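 LPS 200 ng/mL for 24 h after 30 min pretreatment at various concentrations; cells seeded 5 × 10^5/well overnight at 37 °C in DMEM/10% FBS. Nitrite in medium read with Griess reagent (1% sulfanilamide, 0.1% N-1-naphthylenediamine dihydrochloride, 2.5% phosphoric acid), 10 min, absorbance 570 nm, quantified against sodium nitrite standard curve.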

RAW264.7 [3] = assay: Cytotoxicity against mouse RAW264.7 cells assessed as change in cell viability at 50 ug/mL incubated for 24 hrs by MTT assay; format: cell-based; settings: raw264.7, 24 h
How it was run: (§2)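 RAW264.7 (passage ≤20, DMEM/10% FBS) seeded 5 × 10^4 cells/well, exposed to compound 24 h; MTT (5 mg/ml stock) added 4 h, formazan dissolved in 0.04 N HCl/isopropyl alcohol, OD read at 570 and 630 nm.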

RAW264.7 [4] = assay: Cytotoxicity against mouse RAW264.7 cells assessed as change in cell viability at 25 ug/mL incubated for 24 hrs by MTT assay; format: cell-based; settings: raw264.7, 24 h; how it was run: as §2
RAW264.7 [5] = assay: Cytotoxicity against mouse RAW264.7 cells assessed as change in cell viability at 12 ug/mL incubated for 24 hrs by MTT assay; format: cell-based; settings: raw264.7, 24 h; how it was run: as §2
RAW264.7 [6] = assay: Inhibition of COX2 mRNA expression in mouse RAW264.7 cells at 50 ug/mL pre-treated for 30 mins before LPS stimulation measured 24 hrs post LPS challenge by RT-PCR; format: functional, cell-based; how it was run: as §1
[7] = tested on: Radical scavenging activity; assay: Antioxidant activity assessed as DPPH free radical scavenging activity incubated for 30 mins; format: functional
How it was run: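 Blois method, modified: 0.1 ml sample in ethanol (2.5–20 mg/mL) mixed with 4 ml 1.5 × 10^-5 M DPPH, kept dark at room temperature 30 min; absorbance at 520 nm used to calculate % radical scavenging.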

RAW264.7 [8] = assay: Cytotoxicity against mouse RAW264.7 cells assessed as change in cell viability at 6 ug/mL incubated for 24 hrs by MTT assay; format: cell-based; settings: raw264.7, 24 h; how it was run: as §2
[9] = Solubility in DMSO; format: physicochemical

Structure (SMILES) | IC50 [7] [µM] | further results
Cc1c(/N=C/c2ccc(O)c(O)c2)c(=O)n(-c2ccccc2)n1C | 0.93 | inhibition (RAW264.7 [1]): Dose-dependent effect; Activity (RAW264.7 [2]): Dose-dependent effect; Activity (RAW264.7 [3]): Non-toxic; Activity (RAW264.7 [4]): Non-toxic; Activity (RAW264.7 [5]): Non-toxic; inhibition (RAW264.7 [6]): Active; Activity (RAW264.7 [8]): Non-toxic
COc1cc(/C=N/c2c(C)n(C)n(-c3ccccc3)c2=O)cc(OC)c1O | 1.66 | 
Cc1c(/N=C/c2ccccc2)c(=O)n(-c2ccccc2)n1C | 31.3 | 
Cc1c(/N=C/c2ccccc2C=O)c(=O)n(-c2ccccc2)n1C | 34.5 | 
Cc1c(/N=C/c2ccc(O)cc2)c(=O)n(-c2ccccc2)n1C | 18.8 | 
COc1ccc(/C=N/c2c(C)n(C)n(-c3ccccc3)c2=O)c(OC)c1 | 14.5 | 
COc1ccc(/C=N/c2c(C)n(C)n(-c3ccccc3)c2=O)cc1 | 15.3 | 
COc1ccc(/C=N/c2c(C)n(C)n(-c3ccccc3)c2=O)cc1OC | 7.27 | 
Cc1c(/N=C/c2ccc(Cl)cc2)c(=O)n(-c2ccccc2)n1C | 31.7 | 
Cc1c(/N=C/c2ccc(O)cc2O)c(=O)n(-c2ccccc2)n1C | 2.5 | 
Cc1c(/N=C/c2ccccc2/C=N/c2c(C)n(C)n(-c3ccccc3)c2=O)c(=O)n(-c2ccccc2)n1C | 3.14 | 
Cc1c(/N=C/c2c(O)cc(O)cc2O)c(=O)n(-c2ccccc2)n1C | 0.44 | solubility [9]: Insoluble
O=C1O[C@H]([C@@H](O)CO)C(O)=C1O [ASCORBIC ACID] | 0.41 | 
COc1ccc(/C=N/c2c(C)n(C)n(-c3ccccc3)c2=O)cc1C | 5.22 | 
